This note sets out measurements from ChEMBL document CHEMBL1649115, “Enhanced susceptibility to antifungal oligopeptides in yeast strains overexpressing ABC multidrug efflux pumps” (Antimicrob Agents Chemother, 2008).

The term MIC denotes the lowest concentration that inhibits growth of the organism.

Values after ≈ are worked out from the molar mass of the structure shown. Residues, ends and D or L forms follow the SMILES beside them. *: point of attachment. Ethyl(2-NH2) = NCC*

Data set [1] has as its system Saccharomyces cerevisiae. In words: Antifungal activity against wild type Saccharomyces cerevisiae ATCC 9763 in YNPG-proline medium after 24 hrs by microdilution method. It is filed as functional. The following applies: ATCC 9763, 24 h.
For data set [2], the system named is Saccharomyces cerevisiae. The experiment in a line: Antifungal activity against Saccharomyces cerevisiae ADMDR1 expressing Candida albicans MDR1 efflux pump in YNPG-proline medium after 24 hrs by microdilution method. It is filed as functional. The following applies: ADMDR1, 24 h. (In broth dilution the organism is exposed to a series of concentrations in liquid medium.)

The subject of data set [3] is Saccharomyces cerevisiae. In words: Antifungal activity against Saccharomyces cerevisiae AD12345678 in YNPG-proline medium after 24 hrs by microdilution method. It is filed as functional. The following applies: AD12345678, 24 h.
Data set [4] has as its system Saccharomyces cerevisiae. In words: Antifungal activity against Saccharomyces cerevisiae ADCDR2 expressing Candida albicans CDR2 efflux pump in YNPG-proline medium after 24 hrs by microdilution method. Conditions: ADCDR2, 24 h. It is filed as functional.
Data set [5] has as its system Saccharomyces cerevisiae. In words: Antifungal activity against Saccharomyces cerevisiae ADCDR1 expressing Candida albicans CDR1 efflux pump in YNPG-proline medium after 24 hrs by microdilution method. It counts as functional. Conditions: ADCDR1, 24 h.
For data set [6], the system named is Candida albicans. In words: Prodrug stability in fluconazole sensitive Candida albicans isolate B3 assessed as compound cleavage rate measured per mg of protein. It counts as ADME, organism-based. The following applies: in vivo.
The test system of data set [7] is Saccharomyces cerevisiae. In words: Drug uptake in Saccharomyces cerevisiae AD12345678 at 200 uM pretreated for 10 mins measured after 60 mins by fluorescamine staining. It counts as ADME, organism-based. Conditions: in vivo, 1 h.
Data set [8] deals with Saccharomyces cerevisiae. In words: Drug uptake in Saccharomyces cerevisiae ADCDR2 expressing Candida albicans CDR2 efflux pump at 200 uM pretreated for 10 mins measured after 60 mins by fluorescamine staining. It counts as ADME, organism-based. Conditions: in vivo, 1 h.
Data set [9] has as its system Saccharomyces cerevisiae. The experiment in a line: Prodrug stability in Saccharomyces cerevisiae AD12345678 assessed as compound cleavage rate measured per mg of protein. The following applies: in vivo. It counts as ADME, organism-based.
The subject of data set [10] is Candida albicans. In words: Prodrug stability in wild type Candida albicans 10261 assessed as compound cleavage rate measured per mg of protein. It counts as ADME, organism-based. The following applies: in vivo.
Data set [11] concerns Saccharomyces cerevisiae. In words: Drug uptake in Saccharomyces cerevisiae ADCDR1 expressing Candida albicans CDR1 efflux pump at 200 uM pretreated for 10 mins measured after 60 mins by fluorescamine staining. It counts as ADME, organism-based. Conditions: in vivo, 1 h.
Data set [12] deals with Saccharomyces cerevisiae. The experiment in a line: Prodrug stability in Saccharomyces cerevisiae ADCDR1 expressing Candida albicans CDR1 efflux pump assessed as compound cleavage rate measured per mg of protein. The following applies: in vivo. It counts as ADME, organism-based.
Data set [13] deals with Saccharomyces cerevisiae. In words: Drug uptake in Saccharomyces cerevisiae ADMDR1 expressing Candida albicans MDR1 efflux pump at 200 uM pretreated for 10 mins measured after 60 mins by fluorescamine staining. It is filed as ADME, organism-based. The following applies: in vivo, 1 h.
For data set [14], the system named is Candida albicans. The experiment in a line: Prodrug stability in fluconazole sensitive Candida albicans isolate Gu4 assessed as compound cleavage rate measured per mg of protein. It is filed as ADME, organism-based. The following applies: in vivo. The procedure, abridged: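 Oligopeptides were incubated with cell extracts of the yeast cells, and their hydrolytic enzymes cleaved them. The amino acids released were quantified by the Cd-ninhydrin method.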

Data set [15] concerns Saccharomyces cerevisiae. The experiment in a line: Prodrug stability in Saccharomyces cerevisiae ADMDR1 expressing Candida albicans MDR1 efflux pump assessed as compound cleavage rate measured per mg of protein. It is filed as ADME, organism-based. Conditions: in vivo.
The test system of data set [16] is Saccharomyces cerevisiae. In words: Prodrug stability in wild type Saccharomyces cerevisiae ATCC 9763 assessed as compound cleavage rate measured per mg of protein. It is filed as ADME, organism-based. The following applies: in vivo.
Data set [17] relates to Saccharomyces cerevisiae. The experiment in a line: Prodrug stability in Saccharomyces cerevisiae ADCDR2 expressing Candida albicans CDR2 efflux pump assessed as compound cleavage rate measured per mg of protein. It is filed as ADME, organism-based. The following applies: in vivo.
Data set [18] has as its system Candida albicans. In words: Antifungal activity against fluconazole sensitive Candida albicans isolate B3 in RPMI-1640 buffered medium after 24 hrs by microdilution method. It counts as functional. The essentials: (§1)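 C. albicans cells were grown in 2% glucose, 1% yeast extract, 1% Bacto peptone medium before testing. […] CARE-2 fingerprinting confirmed that each pair is a single strain.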

The test system of data set [19] is Candida albicans. In words: Antifungal activity against fluconazole sensitive Candida albicans isolate Gu4 in RPMI-1640 buffered medium after 24 hrs by microdilution method. It counts as functional. The procedure, abridged: as §1
The test system of data set [20] is Candida albicans. In words: Antifungal activity against fluconazole resistant Candida albicans isolate B4 overexpressing MDR1 in RPMI-1640 buffered medium after 24 hrs by microdilution method. It is filed as functional. The essentials: as §1
The test system of data set [21] is Candida albicans. The experiment in a line: Antifungal activity against wild type Candida albicans 10261 in RPMI-1640 buffered medium after 24 hrs by microdilution method. It is filed as functional. The essentials: as §1
Data set [22] deals with Candida albicans. The experiment in a line: Antifungal activity against fluconazole resistant Candida albicans isolate Gu5 overexpressing CDR1 and CDR2 in RPMI-1640 buffered medium after 24 hrs by microdilution method. It counts as functional. The following applies: isolate Gu5, 24 h. The procedure, abridged: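 C. albicans cells were grown in 2% glucose, 1% yeast extract, 1% Bacto peptone medium before testing. CARE-2 fingerprinting confirmed that each pair is a single strain.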

[23] abbreviates: Candida albicans, isolate B3, 24 h, read-out: MIC.
Setting [24] is: Candida albicans, isolate Gu4, 24 h, read-out: MIC.
[25] abbreviates: Candida albicans, isolate B4, 24 h, read-out: MIC.
Where [26] appears, read: Candida albicans, 10261, 24 h, read-out: MIC.

As to `CC(C)C[C@H](NC(=O)[C@H](CC(C)C)NC(=O)[C@@H](N)COCCN)C(=O)NCC(=O)O` (H-S(Ethyl(2-NH2))LLG-OH), the MIC against Saccharomyces cerevisiae [1] was found to be 64 µg/mL (≈ 148 µM); against Saccharomyces cerevisiae [2] it was 64 µg/mL (≈ 148 µM); with Saccharomyces cerevisiae [3], 64 µg/mL (≈ 148 µM); in the data set on Saccharomyces cerevisiae [4] it was 32 µg/mL (≈ 74.2 µM); in the data set on Saccharomyces cerevisiae [5], 16 µg/mL (≈ 37.1 µM).

Consider `CC(C)C[C@H](NC(=O)[C@H](CC(C)C)NC(=O)[C@H](CC(C)C)NC(=O)[C@@H](N)COCCN)C(=O)NCC(=O)O` (H-S(Ethyl(2-NH2))LLLG-OH) [listing 1 of 2 here], for which the Stability in the data set with Candida albicans [6] came out at 20 nmol/min; in the data set on Saccharomyces cerevisiae [9], 14 nmol/min; with Candida albicans [10], 20 nmol/min; with Saccharomyces cerevisiae [12] it was 14 nmol/min; in the data set with Candida albicans [14], 20 nmol/min; with Saccharomyces cerevisiae [15] it was 14 nmol/min. The Stability with Saccharomyces cerevisiae [16] and with Saccharomyces cerevisiae [17] was 14 nmol/min each time. Also, the Drug uptake came to 0.31 nmol/min/mg in the data set on Saccharomyces cerevisiae [7], 0.51 nmol/min/mg in the data set on Saccharomyces cerevisiae [8], 0.49 nmol/min/mg in the data set with Saccharomyces cerevisiae [11] and 0.28 nmol/min/mg with Saccharomyces cerevisiae [13].

In the case of `CC(C)C[C@H](NC(=O)[C@H](CC(C)C)NC(=O)[C@H](CC(C)C)NC(=O)[C@@H](N)COCCN)C(=O)NCC(=O)O` (H-S(Ethyl(2-NH2))LLLG-OH) [listing 2 of 2 here], the MIC was found to be 256 µg/mL (≈ 470 µM) in the data set with Saccharomyces cerevisiae [1]; 256 µg/mL (≈ 470 µM) in the data set on Saccharomyces cerevisiae [2]; 256 µg/mL (≈ 470 µM) against Saccharomyces cerevisiae [3]; 128 µg/mL (≈ 235 µM) against Saccharomyces cerevisiae [4]; 128 µg/mL (≈ 235 µM) in the data set with Saccharomyces cerevisiae [5].

As to `C[C@H](N)C(=O)O` [ALANINE], the Drug uptake with Saccharomyces cerevisiae [7] amounted to 3.51 nmol/min/mg; in the data set with Saccharomyces cerevisiae [8], 4.35 nmol/min/mg; in the data set on Saccharomyces cerevisiae [11], 4.16 nmol/min/mg; in the data set on Saccharomyces cerevisiae [13], 3.33 nmol/min/mg.

On to `OC(Cn1cncn1)(Cn1cncn1)c1ccc(F)cc1F` [FLUCONAZOLE], for which the MIC against Saccharomyces cerevisiae [1] was 2 µg/mL (≈ 6.53 µM); in the data set on Saccharomyces cerevisiae [2] it was 32 µg/mL (≈ 104 µM); against Saccharomyces cerevisiae [3] it was 1 µg/mL (≈ 3.27 µM); against Saccharomyces cerevisiae [4], 16 µg/mL (≈ 52.2 µM); against Saccharomyces cerevisiae [5] it was 32 µg/mL (≈ 104 µM); with Candida albicans [18], 4 µg/mL (≈ 13.1 µM). The MIC was found to be 4 µg/mL (≈ 13.1 µM) in the data set on Candida albicans [18] (setting [23]); 8 µg/mL (≈ 26.1 µM) against Candida albicans [19]; 8 µg/mL (≈ 26.1 µM) with Candida albicans [19] (setting [24]); 64 µg/mL (≈ 209 µM) in the data set on Candida albicans [20]; 64 µg/mL (≈ 209 µM) in the data set on Candida albicans [20] (setting [25]); 4 µg/mL (≈ 13.1 µM) with Candida albicans [21]. Also, the minimal inhibitory concentration (MIC) in the data set with Candida albicans [21] (setting [26]) is 4 µg/mL (≈ 13.1 µM).

As for `C[C@H](NC(=O)[C@H](Cc1cnc[nH]1)NC(=O)[C@H](CO)NC(=O)[C@@H](N)CC(=O)O)C(=O)N[C@@H](CCCCN)C(=O)N[C@@H](CCCNC(=N)N)C(=O)N[C@@H](Cc1cnc[nH]1)C(=O)N[C@@H](Cc1cnc[nH]1)C(=O)NCC(=O)N[C@@H](Cc1ccc(O)cc1)C(=O)N[C@@H](CCCCN)C(=O)N[C@@H](CCCNC(=N)N)C(=O)N[C@@H](CCCCN)C(=O)N[C@@H](Cc1ccccc1)C(=O)N[C@@H](Cc1cnc[nH]1)C(=O)N[C@@H](CCC(=O)O)C(=O)N[C@@H](CCCCN)C(=O)N[C@@H](Cc1cnc[nH]1)C(=O)N[C@@H](Cc1cnc[nH]1)C(=O)N[C@@H](CO)C(=O)N[C@@H](Cc1cnc[nH]1)C(=O)N[C@@H](CCCNC(=N)N)C(=O)NCC(=O)N[C@@H](Cc1ccc(O)cc1)C(=O)O` [HISTATIN 5], the Stability in the data set with Candida albicans [6], in the data set on Candida albicans [10] and in the data set on Candida albicans [14] was 0.3 nmol/min in each case. For the same compound, the MIC with Saccharomyces cerevisiae [1] is 128 µg/mL (≈ 42.2 µM); against Saccharomyces cerevisiae [2] it was 128 µg/mL (≈ 42.2 µM); with Saccharomyces cerevisiae [3], 128 µg/mL (≈ 42.2 µM); against Saccharomyces cerevisiae [4], 128 µg/mL (≈ 42.2 µM); against Saccharomyces cerevisiae [5] it was 128 µg/mL (≈ 42.2 µM); in the data set with Candida albicans [18] (setting [23]), 32 µg/mL (≈ 10.5 µM). Besides, the MIC with Candida albicans [19] (setting [24]), in the data set with Candida albicans [22], in the data set with Candida albicans [20] (setting [25]) and with Candida albicans [21] (setting [26]) was 32 µg/mL (≈ 10.5 µM) each time.
